# SIAE inh – human SIAE inhibitors, primary screen, biochemical, fluorescence polarization, FP-Rh probe, 1536-well HTS. inhibition, % at 9.66 µM. 370,000 compounds, 0.69% hits. SIAE FP-Rh probe binding;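 active = inhibition above a cutoff: mean of compounds within the control limits plus 3 SD of those, cut at about 17% in these data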
# PRMT1 inh – PRMT1 methyltransferase inhibitors, primary screen, biochemical, fluorescence polarization; Protein arginine N-methyltransferase 1 (Homo sapiens), Q99873; recombinant PRMT1, activity-based probe fluorescence polarization; inhibition, % at 2.79 µM; 370,000 compounds, 1.3% hits;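 active = inhibition above about 21% made by adding two undisclosed values, limit read from the data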
# HTRA1 inhibitor – HTRA1 serine protease inhibitors, primary screen, biochemical, fluorescence polarization, HTS. inhibition, % at 5.96 µM. 340,000 compounds, 0.5% hits. recombinant HTRA1, FP-rhodamine activity-based probe. Q92743. AID 504803, 2011; in the data active = inhibition above about 36%
# Target sequence (Q92743 whole entry, looked up): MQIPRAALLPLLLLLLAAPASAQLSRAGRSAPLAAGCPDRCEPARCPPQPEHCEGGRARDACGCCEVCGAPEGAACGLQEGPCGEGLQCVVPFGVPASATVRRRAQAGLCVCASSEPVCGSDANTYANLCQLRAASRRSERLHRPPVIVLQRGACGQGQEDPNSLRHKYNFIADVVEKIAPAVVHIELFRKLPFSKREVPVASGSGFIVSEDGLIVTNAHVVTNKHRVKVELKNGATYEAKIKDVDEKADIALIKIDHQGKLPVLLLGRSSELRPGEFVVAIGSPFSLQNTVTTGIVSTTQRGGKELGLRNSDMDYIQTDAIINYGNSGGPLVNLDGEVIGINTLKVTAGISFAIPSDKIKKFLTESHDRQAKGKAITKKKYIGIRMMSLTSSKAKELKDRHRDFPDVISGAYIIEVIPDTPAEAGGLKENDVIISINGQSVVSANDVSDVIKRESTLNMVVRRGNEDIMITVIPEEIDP
# ABHD4 inh – ABHD4 inhibitors, primary screen, biochemical, fluorescence polarization, mouse; 370,000 compounds, 0.54% hits; inhibition, % at 8.92 µM; AID 720543, 2013; (Lyso)-N-acylphosphatidylethanolamine lipase (Mus musculus), Q8VD66; purified mABHD4, FP-Rh probe fluorescence polarization;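 active = inhibition exceeding the mean over every tested compound plus 3 SD, cut at about 30% in these data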
#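 System: mouse ABHD4 enzyme, wild type / Medium: HEPES pH 7.0, NaCl, Pluronic buffer / Reagent: FP-Rh activity-based fluorescent probe / Control set: S159A mutant high control, sample median low control / Detection: fluorescence polarization with parallel and perpendicular emission, 525/598 nm / Schedule: 45 min + 60 min at 25 °C / Compound dosing: 8.92 µM, single dose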
# rCAG binder – binders of r(CAG) RNA repeats, primary screen, biochemical, fluorescence; r(CAG) RNA repeat, TO-PRO-1 dye displacement fluorescence; inhibition, % at 3 µM; AID 651821, 2012; 370,000 compounds, 1.3% hits;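 active = inhibition above the plate cutoff, the mean of all test compounds on that plate plus 3 SD, cut at about 35% in these data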;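 note: higher means more dye released from RNA so lower well fluorescence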
# rCAG binder conf – small molecules binding CAG repeat RNA – biochemical, fluorescence, confirmation | shares compounds with rCAG binder | r(CAG) RNA repeat, TO-PRO-1 dye displacement fluorescence | inhibition, % at 3 µM | 4,300 compounds, 70% hits;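 active = inhibition above a per-plate cutoff, the mean inhibition of sample wells plus 3 SD, cut at about 35% in these data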;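 note: loss of TO-PRO-1 fluorescence as compound displaces dye from 1x1 AA loop RNA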
# dCAG dye counter – displacement of TO-PRO-1 from CAG DNA duplex, counter-screen for rCAG RNA repeat binder project, biochemical, fluorescence, TO-PRO-1 dye, d(CAG) DNA oligo; shares compounds with rCAG binder; d(CAG) DNA oligo TO-PRO-1 dye displacement; inhibition, % at 3 µM; 4,300 compounds, 94% hits; AID 652068, 2013;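 active = inhibition above its plate's cutoff, the mean test-well inhibition plus 3 SD, cut at about 4.8% in these data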;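 note: hits displace the dye from DNA and so lower well fluorescence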
# A number is an active result; - = inactive; . = no result shown. Hits are enriched below; roughly 3.3% of the tested compounds scored in any of these assays.
SMILES,SIAE inh,PRMT1 inh,HTRA1 inhibitor,ABHD4 inh,rCAG binder,rCAG binder conf,dCAG dye counter
O=C(O)C1CC=CCC1C(=O)NNc1c(Cl)cc(Cl)cc1Cl (stereo unspecified),-,-,-,-,-,.,.
O=C(/C=C/c1ccc(Cl)cc1)NC(=S)Nc1ccccc1C(=O)O,-,-,-,-,35,-,9.1
COc1cccc(CN2C(=O)C(C)Oc3ccccc32)c1 (stereo unspecified),-,-,-,-,-,.,.
Cc1c(Cl)cccc1NC(=O)CSc1sc2c(O)cc(=O)[nH]c2c1C#N,-,-,-,-,39.0,-,5.8
Nc1cc(=O)[nH]c(SCC(=O)Nc2cc(S(=O)(=O)N3CCOCC3)ccc2Cl)n1,-,-,-,-,-,.,.
C[C@@H](c1ccccc1)N1C[C@@H](COCc2ccccc2)Oc2cc(N3CC[C@H](N(C)C)C3)ccc2S1(=O)=O,-,-,.,-,-,.,.
CCCCc1ccc(S(=O)(=O)NC(=O)C2(C)CCN2C(=O)Cc2ccccc2)cc1 (stereo unspecified),-,-,.,-,39.3,-,4.8
O=C(CCC(=O)N1CCOc2ccccc21)N1CCOCC1,-,-,-,-,-,.,.
Cc1ccc(-c2nc3ncccn3c2N)cc1,-,-,.,-,-,.,.
COc1ccc(C2=NN(c3ccccc3)C(c3cn(CCC(=O)O)nc3-c3ccccc3)C2)cc1 (stereo unspecified),-,-,-,-,39.0,45.5,11.9
Cc1nc(-c2ccc(S(=O)(=O)N3CCOCC3)cc2)cs1,-,-,-,-,-,.,.
COc1ccc(C2CC(c3ccccc3)=NN2c2ccccc2)c(C(=O)O)c1OC (stereo unspecified),-,-,-,-,46.2,59.1,15.6
COc1ccc(Cc2nc3ccc(C(=O)NCC(C)(C)OC)cc3o2)cc1,-,-,-,-,-,.,.
O=S(=O)(Nc1nc2ccc(S(=O)(=O)N3CCCC3)cc2s1)c1ccc(F)cc1,-,-,-,-,68.5,52.4,20.3
Cc1ccc(-n2nc3ccc(NC(=O)/C=C/c4ccco4)cc3n2)cc1,-,-,-,-,38.5,-,10.5
Cc1cccc(-n2ccc(=O)c(C(=O)Nc3ccc(S(=O)(=O)Nc4onc(C)c4C)cc3)n2)c1,-,-,-,-,39,43,12
O=C(O)COc1ccccc1/C=N/NC(=O)c1cc(-c2ccc(F)cc2)nc2ccccc12,-,-,-,-,55,43,12
O=C(O)c1ccc(Cl)c(S(=O)(=O)N(Cc2ccccc2)c2ccc(Cl)cc2)c1,-,-,-,-,73,65,26
Cc1c(C(=O)NNC(=S)Nc2cccc(Cl)c2)nnn1-c1ccccc1,-,-,-,-,45,44,14
COc1cc(C)ccc1S(=O)(=O)NC(=O)Cn1nnc(COc2ccc3c(c2)CCCC3)c1C,-,-,.,-,48,42,12
CCOC(=O)[C@]12CCCC3=C1N(CCC3)C(=O)[C@@H](CC(=O)NCc1cccc3ccccc13)C2,-,-,.,-,-,.,.
COc1cc(OC)c2c(O)c3c(=O)cc(C)oc3c(-c3c(OC)cc4cc5c(c(O)c4c3O)C(=O)CC(C)(O)O5)c2c1 (stereo unspecified),-,-,.,-,44,41,22
COc1ccc(C(=O)Oc2coc(CSc3nnc(NC(=O)c4cccs4)s3)cc2=O)cc1,-,-,-,-,34.8,51.5,16.4
O=C(O)COc1ccccc1/C=N/NC(=O)CSc1nc2ccccc2n1Cc1ccccc1,-,-,-,-,45,55,16
COc1ccc(C(=O)NC(=S)Nc2ccc(S(=O)(=O)Nc3cc(C)on3)cc2)cc1OC,-,-,-,-,34.7,36.3,6.5
SMILES,SIAE inh,PRMT1 inh,HTRA1 inhibitor,ABHD4 inh,rCAG binder,rCAG binder conf,dCAG dye counter
COc1ccc2nc(NNC(=O)COc3ccccc3)sc2c1,-,-,-,-,-,.,.
O=C(/C=C/c1cccc(F)c1)Nc1ccc(S(=O)(=O)Nc2ncccn2)cc1,-,-,-,-,-,.,.
COc1cccc(CNS(=O)(=O)c2cc3c(cc2Br)CC(C)N3C(C)=O)c1 (stereo unspecified),-,-,.,-,-,.,.
CCCCCCSc1cccc(-c2nc3cc(C)ccn3c2NC2CCCCC2)c1,-,-,-,-,-,.,.
COc1ccc(/C=C/C(=O)Nc2ccc(S(=O)(=O)Nc3onc(C)c3C)cc2)cc1OC,-,-,-,-,39,38,11
O[C@H](COc1ccc(C(F)(F)F)cc1)CN1CCC(C(O)(c2ccccc2)c2ccccc2)CC1,-,-,.,-,-,.,.
COc1cc(C2CC(c3ccccc3)=NN2c2ccccc2)ccc1OCC(=O)O (stereo unspecified),-,-,-,-,40.7,50.4,14.6
C[C@@H]1[C@@H](O)C[C@@]2(C[C@H](O)c3cc(Cl)cc(Cl)c3O2)O[C@H]1c1ccccc1Cl,-,-,.,-,-,.,.
S=c1[nH]nc(-c2n[nH]c3c2CCC3)n1N=Cc1ccc(OCc2ccccc2)cc1,-,-,.,-,37.9,43.1,13.8
COc1ccc(NC(=O)C(NS(=O)(=O)c2cccs2)C(C)C)cc1Cl (stereo unspecified),-,-,-,-,-,.,.
Cc1ncc(C(O)c2ccc(N(C)C)cc2)n1Cc1ccccc1 (stereo unspecified),-,-,-,-,-,.,.
CCc1nc(SCC(=O)Nc2cc(C)ccc2OC)c2c(C)c(C)sc2n1,-,-,-,-,35,-,-
Cc1csc(NS(=O)(=O)c2cccc([N+](=O)[O-])c2)n1,-,-,-,-,-,.,.
Cc1ccccc1NC(=S)NCc1ccc2c(c1)cc(C)n2C,-,-,-,-,-,.,.
CCc1cc(C(=O)O)c(NC(=O)c2cc(OC)c(OC)c(OC)c2)s1,-,-,-,-,38.4,-,-
Nc1nc2c(ncn2[C@@H]2O[C@H](C(=O)NCC(F)(F)F)[C@@H](O)[C@H]2O)c(=O)[nH]1,-,-,.,-,-,.,.
O=C(N/N=C/c1ccc(-c2ccccc2[N+](=O)[O-])o1)c1cncc(Br)c1,-,-,-,-,-,.,.
CC1(C(=O)NS(=O)(=O)c2ccccc2Cl)CCN1C(=O)Cc1ccc(Cl)cc1Cl (stereo unspecified),-,-,.,-,-,.,.
COc1cc(/C=C2/C(=O)N(c3ccc(C)c(C)c3)N=C2C)cc([N+](=O)[O-])c1O,-,-,-,-,37,46,12
O=C(c1cccnc1Cl)N1CCC(Oc2cccnc2)CC1,-,-,.,-,-,.,.

# Screening data (PubChem)
